# The list is not random: actives were taken first. Their share in the collection is about 5.6%.
# aDG glyco act: alpha-DG glycosylation activation; 0.22% of 360,000 active; Pro5-aDG cells, alpha-DG glycosylation AlphaScreen (IIH6); 0% Pro5, 100% B10-LARGE cell signal; AID 624168; activation, % at 10 µM;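 active = activation of at least 8% versus controls, or a plate z-score of at least 8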;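 also: Pro5 are CHO cells carrying HIG-tagged alpha-DG that lacks glycosylation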
# CHOP inhibitor: CHOP inhibition in unfolded protein response | CHO-K1 CHOP-promoter luciferase, tunicamycin-induced, 15-18 h | inhibition, % at 10 µM | 3.8% of 220,000 active | AID 2732;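 active = compounds that reduced the stress-induced luciferase reporter signal by more than about 70% of percent inhibition, limit read from the data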;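 also: 0% = tunicamycin plus vehicle and 100% = wells without tunicamycin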
# UPR CHOP act: activators of apoptotic arm of unfolded protein response (CHOP) | CHO-CHOP luciferase reporter, UPR activation, luminescence; percent of tunicamycin response over DMSO baseline | activation, % at 10 µM | 0.34% of 330,000 active;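 active = at 10 µM dose, activation of 40% or more, normalized to positive control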;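 also: 100% = tunicamycin at 10 µg/mL and 0% = DMSO alone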
#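 System: CHO-CHOP luciferase reporter cell line; amount: 500 cells/well; buffer or medium: F12 medium containing 10% fetal bovine serum; incubation: 6 h compound exposure at 37 °C after overnight seeding; measured by: luciferase luminescence after 10 min with Steady-Glo reagent; evaluation: % reporter activation, DMSO baseline versus tunicamycin full activation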
# UPR XBP1 act: adaptive UPR (XBP1) activation; CHO-XBP1 luciferase reporter, IRE1-XBP1 UPR activation, luminescence; percent of tunicamycin response, DMSO as zero; AID 463104; 0.33% of 330,000 active; activation, % at 20 µM;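 active = versus positive control, 20 µM dose yields 30% or more activation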;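 also: 100% = tunicamycin at 10 µg/mL and 0% = DMSO only wells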
#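 Signal: luciferase luminescence; Assay system: CHO-XBP1 luciferase reporter cells; Amount: one thousand reporter cells per well; Dosing: 20 µM single concentration, DMSO 1%; Benchmarks: high control tunicamycin 10 µg/mL final, low control DMSO vehicle only; Schedule: 6 h compound exposure at 37 °C, 5% CO2; Evaluation: percent activation relative to tunicamycin reference.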
# MPTP block: inhibitors of mitochondrial permeability transition pore; isolated mouse mitochondria, Ca2+ swelling absorbance, 30 min; inhibition, % at 10 µM; 1.4% of 360,000 active; AID 602449;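 active = inhibition of 50% or more, scaled per plate between neutral and stimulator controls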;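 also: 0% = DMSO wells given calcium and 100% = 1 mM EGTA wells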
# GRIN3A LBD mod: NR3A (human) ligand-binding domain modulation; NR3A LBD differential scanning fluorimetry, Tm shift; 0% = protein alone, 100% = glycine-bound protein; Tm shift relative to glycine control, % at 25 µM; AID 1259313; 2.5% of 340,000 active;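 active = melting temperature shift of at least 10% of the positive control shift, at one fixed dose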
# Rh123 counter: Rhodamine 123 counter-screen of mitochondrial pore hits | shares compounds with MPTP block | isolated mitochondria, membrane potential, Rhodamine 123 fluorescence | inhibition, % at 10 µM | 78% of 5,000 active | AID 624504; in the data active = inhibition above about 22%;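 also: 0% = DMSO vehicle and 100% = positive control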
# MPTP abs DR: MPTP inhibition, dose response swelling confirmation | AID 651561 | IC50, µM | 58% of 780 active | shares compounds with MPTP block | isolated mitochondria swelling, absorbance; in the data active = IC50 below about 20 µM
# MPTP cs DR: active in counter-screen for permeability transition pore inhibitors; shares compounds with MPTP block; isolated mitochondria counterscreen, fluorescence read-out; IC50, µM; 49% of 780 active; in the data active = IC50 below about 80 µM
# The depositor's hits bear a star; i = inactive; nt = not tested or not shown.
SMILES,aDG glyco act,CHOP inhibitor,UPR CHOP act,UPR XBP1 act,MPTP block,GRIN3A LBD mod,Rh123 counter,others
CSc1cccc(NC(=O)C2CCCN(S(=O)(=O)c3ccc(F)cc3)C2)c1 (stereo unspecified),0,41,-1,1,1,-5,nt,
COc1ccc(Nc2nc(S(=O)(=O)c3ccc(C)cc3)c(Cl)s2)cc1,1,70,-2,-3,59*,7,76*,
O=C(Cn1cc(S(=O)(=O)N2CCN(c3ccccc3F)CC2)c2ccccc2c1=O)NCCCN1CCCCCC1,0,27,1,-2,-2,-2,nt,
O=C(Nc1ccc(S(=O)(=O)N2CCN(Cc3ccccc3)CC2)cc1)c1cnccn1,6,45,4,1,73*,0,42*,
C/C(=N\N=C(c1ccccc1)c1ccccc1)c1ccco1,0,27,0,0,93*,5,-3,
COC1CCN(C(=O)c2ccc3oc(Cc4ccc(Cl)cc4)nc3c2)CC1,0,nt,3,-4,-2,-1,nt,
O=c1cc(-c2ccccc2)[nH]n1-c1ccc([N+](=O)[O-])cc1,0,-2,2,-1,100*,10,77*,
COc1cccc(C(=O)Nc2cccc(C(C)=O)c2)c1,0,-22,2,1,3,1,nt,
CCOC(=O)C1(Cc2cccc(OC)c2)CCN(C/C=C/c2ccc(OC)cc2)CC1,4,55,-1,-3,80*,-2,79*,
CCNc1nnc(CCn2nc(C)c(Br)c2C)s1,0,-18,0,0,-2,-2,nt,
c1ccc(CN2CCN(CCOCCOc3cccc4ccccc34)CC2)cc1,0,25,-1,-2,82*,0,0,MPTP abs DR=i;MPTP cs DR=74*
Cc1cccc(C(=O)NNC(=O)c2ccc3ccccc3c2)c1,0,nt,nt,nt,-1,-1,nt,
Cc1ccc(NC(=O)COc2cccc(/C=C3\SC(=S)N(CCC(=O)O)C3=O)c2)cc1Cl,0,98*,0,0,51*,-3,26*,
Cc1ccc(C2=NN=C(NC(=O)C(F)(F)F)SC2)cc1,2,25,nt,nt,0,-4,nt,
O=C(Nc1ccc(F)cc1)C(Sc1nc2ccccc2[nH]1)c1ccccc1 (stereo unspecified),0,52,4,0,97*,-16,87*,
CCc1ccc2[nH]c(=O)c(C(c3nnnn3CCOC)N3CCN(c4ccc(F)cc4)CC3)cc2c1 (stereo unspecified),0,42,0,-1,-4,-12,nt,
O=C(Nc1cc(Cl)cc(Cl)c1)N1CCCC1,0,7,-1,1,98*,-2,93*,
COc1ccc(OCCOc2ccc(/C=C3\C(=N)N4N=C(C)SC4=NC3=O)cc2)cc1,0,nt,10,3,2,1,nt,
COc1ccc(Br)cc1CN(C)CC(O)COc1ccc(Br)cc1 (stereo unspecified),0,nt,-1,-3,80*,0,-1,MPTP abs DR=18*;MPTP cs DR=42*
O=C(Nc1ccccc1)c1cc([N+](=O)[O-])ccc1NC1CCCCC1,0,37,4,7,51*,-7,-1,MPTP cs DR=>80
O=C(NC1C/C(=N/O)c2cc3c(cc21)OCO3)C(F)(F)F (stereo unspecified),0,-1,1,-1,145*,1,-8,MPTP abs DR=>100;MPTP cs DR=>80
COc1cccc(OCC(=O)N2CCCc3ccccc32)c1,0,nt,3,-1,0,-3,nt,
Fc1ccc(NC(=S)Nc2ccccc2N2CCOCC2)cc1Cl,0,15,-1,-3,100*,-3,98*,
CNCc1ccccc1Sc1cccc2ccccc12,2,28,0,0,93*,1,20*,
Cc1ccc(C)c(-c2cc(C(=O)NNC(=S)NCC(C)C)c3ccccc3n2)c1,0,27,2,0,87*,12*,80*,
SMILES,aDG glyco act,CHOP inhibitor,UPR CHOP act,UPR XBP1 act,MPTP block,GRIN3A LBD mod,Rh123 counter,others
Cn1nc(C(=O)OCc2ccc(Br)cc2F)c2ccccc2c1=O,0,44,2,-2,11,3,nt,
O=C(NCCS(=O)(=O)N1CCN(c2cccc(Cl)c2)CC1)c1ccco1,0,nt,0,-2,-1,0,nt,
C[C@H]1CN([C@@H](C)CO)C(=O)CCCn2nncc2CO[C@@H]1CN(C)C(=O)c1ccc2ccn(C)c2c1,0,nt,nt,nt,0,nt,nt,
O=C(NCc1ccccc1)C1Cc2c(-c3ccc4c(c3)OCO4)ccnc2O1 (stereo unspecified),0,nt,nt,nt,-1,nt,nt,
COc1ccc2cc(/C=C3\SC(=S)NC3=O)c(N3CCOCC3)nc2c1,0,10,-1,-3,80*,-7,72*,
COCC1CCCN(C(=O)c2cc(COc3ccc4ncccc4c3)on2)C1 (stereo unspecified),5,nt,2,-5,95*,2,97*,
Cc1ccc(NC(=S)Nc2ccc(Cl)c(Cl)c2)c(OC(F)F)c1,0,82*,3,0,100*,15*,90*,
CC(C)COc1ccc(CNC(=S)NCc2ccccc2)cc1,0,50,0,-2,53*,5,82*,
Cc1ccc(NS(=O)(=O)c2cc3[nH]c(=O)c(=O)[nH]c3cc2C)c(C)c1,0,nt,0,-5,-3,-4,nt,
NCC/C=C1/c2ccccc2CSc2ccccc21,4,16,1,1,88*,1,-9,MPTP abs DR=6.8*;MPTP cs DR=>80
CCC(C)c1ccc(C(C)NC(=S)NC2CCCCC2)cc1 (stereo unspecified),3,nt,3,5,59*,0,103*,
Cc1ccc(CCC(=O)Nc2ccc(C#N)cc2)o1,0,nt,-1,-4,2,-3,nt,
